Experimental data as given in ChEMBL document CHEMBL1121364, “Nucleoside conjugates as potential antitumor agents. 3. Synthesis and antitumor activity of 1-(beta-D-arabinofuranosyl)cytosine conjugates of corticosteroids” (1980).

How the values were obtained:
L1210 [1] = experiment: Antitumor activity in the mice with intraperitoneal implanted L1210 lymphoid leukemia at the dose 25 mg/kg/day x 5 was determined as percentage increase in the life span as compared with control tumor bearers; assay type: functional; settings: Mus musculus, L1210, ip
In short: (§1)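 Female C3D2F1/J mice (C3H/HeJ × DBA/2J), groups of six to eight, average weight 25 g. Each mouse got 1 × 10^6 L1210 ascites cells ip, taken from DBA/2Ha donor mice bearing 3-5 day tumors. Compound was dissolved in 0.154 N NaOH and neutralized with 0.154 N HCl (final 0.9% NaCl). Dosed ip daily ×5, starting 24 h after implant. Recorded body weight change on day 8, survival range, median survival and 30-day survivors. ILS = (T/C − 1) × 100.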

L1210 [2] = experiment: Antitumor activity in the mice with intraperitoneal implanted L1210 lymphoid leukemia at the dose 25 mg/kg/day x 5 was determined as Survival time in days; Range is 7-15 days; assay type: functional, Mus musculus; in short: as §1
L1210 [3] = experiment: Antitumor activity in the mice with intraperitoneal implanted L1210 lymphoid leukemia at the dose 50 mg/kg/day x 5 was determined as Survival time in days; Range is 10-17 days; assay type: functional, Mus musculus; in short: as §1
L1210 [4] = experiment: Antitumor activity in mice with intraperitoneal implanted L1210 lymphoid leukemia at the dose 100 mg/kg/day x 5 was determined as weight change (g/mouse) on 8th day; assay type: functional
In short: (§2)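 C3D2F1/J female mice (C3H/HeJ × DBA/2J), groups of six to eight, average 25 g, inoculated ip with 1 × 10^6 L1210 ascites cells taken from DBA/2Ha donor mice carrying 3-5 day tumors. Compound dissolved in 0.154 N NaOH, then neutralized with 0.154 N HCl to give 0.9% NaCl. Given ip daily for 5 consecutive days starting 24 h after implantation. Body weight change per mouse recorded on day 8.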

L1210 [5] = experiment: In Vitro evaluation for the antiproliferative activity by observing the growth inhibition of L1210 lymphoid leukemia cells in culture at 72 hour; assay type: functional, Mus musculus
In short: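 Growth of L1210 lymphoid leukemia cells in culture measured by Trypan blue exclusion of viable cells after 72 h of drug exposure. ED50 is the concentration giving 50% growth inhibition. In some runs the compound was first preincubated in medium at 37 °C for 24 or 48 h before the assay.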

L1210 [6] = experiment: Antitumor activity in the mice with intraperitoneal implanted L1210 lymphoid leukemia at the dose 100 mg/kg/day x 5 was determined and number of animals survived on 30 th day were reported; 0/8; assay type: functional, Mus musculus; in short: as §1
L1210 [7] = experiment: Antitumor activity in the mice with intraperitoneal implanted L1210 lymphoid leukemia at the dose of 25 mg/kg/day x 5 was determined as mean survival of treated group compared to untreated; 11.5/9; assay type: functional, Mus musculus
In short: (§3)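 C3D2F1/J female mice (C3H/HeJ female × DBA/2J male), groups of six to eight, average weight 25 g. Inoculated ip with 1 × 10^6 L1210 ascites cells taken from DBA/2Ha donor mice bearing 3-5 day old tumors. Compounds were dissolved in 0.154 N NaOH, neutralized with 0.154 N HCl (final 0.9% NaCl), and given ip daily for 5 days from 24 h post-implant. Median survival T/C; ILS = (T/C − 1) × 100; 30-day survivors counted.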

L1210 [8] = experiment: Antitumor activity in the mice with intraperitoneal implanted L1210 lymphoid leukemia at the dose of 50 mg/kg/day x 5 was determined as mean survival of treated group compared to untreated; 13.5/9; assay type: functional, Mus musculus; in short: as §3
L1210 [9] = experiment: Antitumor activity in the mice with intraperitoneal implanted L1210 lymphoid leukemia at the dose of 100 mg/kg/day x 5 was determined as mean survival of treated group compared to untreated; 9.5/9; assay type: functional, Mus musculus; in short: as §3
L1210 [10] = experiment: Antitumor activity in mice with intraperitoneal implanted L1210 lymphoid leukemia at the dose 25 mg/kg/day x 5 was determined as weight change (g/mouse) on 8th day; assay type: functional; in short: as §2
L1210 [11] = experiment: Antitumor activity in mice with intraperitoneal implanted L1210 lymphoid leukemia at the dose 50 mg/kg/day x 5 was determined as weight change (g/mouse) on 8th day; assay type: functional; in short: as §2
L1210 [12] = experiment: Antitumor activity in the mice with intraperitoneal implanted L1210 lymphoid leukemia at the dose 25 mg/kg/day x 5 was determined and number of animals survived on 30 th day were reported; 0/8; assay type: functional, Mus musculus; in short: as §1
L1210 [13] = experiment: Antitumor activity in the mice with intraperitoneal implanted L1210 lymphoid leukemia at the dose 100 mg/kg/day x 5 was determined as percentage increase in the life span as compared with control tumor bearers; assay type: functional; settings: Mus musculus, L1210, ip; in short: as §1
L1210 [14] = experiment: Antitumor activity in the mice with intraperitoneal implanted L1210 lymphoid leukemia at the dose 50 mg/kg/day x 5 was determined and number of animals survived on 30 th day were reported; 0/8; assay type: functional, Mus musculus; in short: as §1
L1210 [15] = experiment: Antitumor activity in the mice with intraperitoneal implanted L1210 lymphoid leukemia at the dose 50 mg/kg/day x 5 was determined as percentage increase in the life span as compared with control tumor bearers; assay type: functional; settings: Mus musculus, L1210, ip; in short: as §3
L1210 [16] = experiment: Antitumor activity in the mice with intraperitoneal implanted L1210 lymphoid leukemia at the dose 100 mg/kg/day x 5 was determined as Survival time in days; Range is 8-13 days; assay type: functional, Mus musculus; in short: as §1
L1210 [17] = experiment: Antitumor activity in the mice with intraperitoneal implanted L1210 lymphoid leukemia at the dose 19.1 and 26 mg/kg/day x 5 was determined as Survival time in days; Range is 9-12 days; assay type: functional, Mus musculus; in short: as §1
L1210 [18] = experiment: Antitumor activity in mice with intraperitoneal implanted L1210 lymphoid leukemia at the dose 19.1 and 26 mg/kg/day x 5 was determined as weight change (g/mouse) on 8th day; assay type: functional; in short: as §1
L1210 [19] = experiment: Antitumor activity in the mice with intraperitoneal implanted L1210 lymphoid leukemia at the dose 9.2 and 12.6 mg/kg/day x 5 was determined as Survival time in days; Range is 13-23 days; assay type: functional, Mus musculus; in short: as §3
L1210 [20] = experiment: Antitumor activity in the mice with intraperitoneal implanted L1210 lymphoid leukemia at the dose 9.2 and 12.6 mg/kg/day x 5 was determined as percentage increase in the life span as compared with control tumor bearers; assay type: functional, Mus musculus; in short: as §3
L1210 [21] = experiment: Antitumor activity in the mice with intraperitoneal implanted L1210 lymphoid leukemia at the dose of 19.1 and 26 mg/kg/day x 5 was determined as mean survival of treated group compared to untreated; 10.5/10; assay type: functional, Mus musculus; in short: as §3
L1210 [22] = experiment: Antitumor activity in the mice with intraperitoneal implanted L1210 lymphoid leukemia at the dose 9.2 and 12.6 mg/kg/day x 5 was determined and number of animals survived on 30 th day were reported; 0/6; assay type: functional, Mus musculus; in short: as §3
L1210 [23] = experiment: Antitumor activity in mice with intraperitoneal implanted L1210 lymphoid leukemia at the dose 9.2 and 12.6 mg/kg/day x 5 was determined as weight change (g/mouse) on 8th day; assay type: functional; in short: as §1
L1210 [24] = experiment: Antitumor activity in the mice with intraperitoneal implanted L1210 lymphoid leukemia at the dose of 9.2 and 12.6 mg/kg/day x 5 was determined as mean survival of treated group compared to untreated; 16.5/11; assay type: functional, Mus musculus
L1210 [25] = experiment: Antitumor activity in the mice with intraperitoneal implanted L1210 lymphoid leukemia at the dose 19.1 and 26 mg/kg/day x 5 was determined as percentage increase in the life span as compared with control tumor bearers; assay type: functional, Mus musculus; in short: as §1
L1210 [26] = experiment: Antitumor activity in the mice with intraperitoneal implanted L1210 lymphoid leukemia at the dose 19.1 and 26 mg/kg/day x 5 was determined and number of animals survived on 30 th day were reported; 0/8; assay type: functional, Mus musculus; in short: as §1

C[C@@H]1C[C@H]2[C@@H]3CCC4=CC(=O)C=C[C@]4(C)[C@@]3(F)[C@@H](O)C[C@]2(C)[C@@]1(O)C(=O)COP(=O)(O)OC[C@H]1O[C@@H](n2ccc(N)nc2=O)[C@@H](O)[C@@H]1O
ILS at 25 mg/kg/day (L1210 [1]): 28% | Survival time (L1210 [2]): 7 days | Survival time (L1210 [3]): 10 days | Weight change (L1210 [4]): -2.02 g mouse-1 | ED 50 (L1210 [5]): 80 nM | Survivors (L1210 [6]): 0 | T/C (L1210 [7]): 11.5 | T/C (L1210 [8]): 13.5 | T/C (L1210 [9]): 9.5 | Weight change (L1210 [10]): -1.25 g mouse-1 | Weight change (L1210 [11]): -1.05 g mouse-1 | Survivors (L1210 [12]): 0 | ILS at 100 mg/kg/day (L1210 [13]): 6% | Survivors (L1210 [14]): 0 | ILS at 50 mg/kg/day (L1210 [15]): 50% | Survival time (L1210 [16]): 8 days

C[C@]12CC[C@H]3[C@@H](CCC4=CC(=O)CC[C@@]43C)[C@@H]1CC[C@@H]2C(=O)O.Nc1ccn([C@@H]2O[C@H](CO)[C@@H](O)[C@@H]2O)c(=O)n1
Survival time (L1210 [17]): 9 days | Weight change (L1210 [18]): -4.25 g mouse-1 | Survival time (L1210 [19]): 13 days | ILS (L1210 [20]): 50% | T/C (L1210 [21]): 10.5 | Survivors (L1210 [22]): 0 | Weight change (L1210 [23]): -3.58 g mouse-1 | T/C (L1210 [24]): 16.5 | ILS (L1210 [25]): 5% | Survivors (L1210 [26]): 0
